What is called EC50 is the midpoint of the concentration-response curve. As usually defined, the Emax is the size of the effect at its maximum, as opposed to the concentration needed.

Calls of active or inactive are those of the source. The rule behind the calls is not given here.

From ChEMBL document CHEMBL2331248, “Synthesis and biological evaluation of novel 2,4-disubstituted quinazoline analogues as GPR119 agonists” (Bioorg Med Chem, 2013) come the findings set out here.

Holding throughout (assay type): functional, cell-based
Test [1] concerns the target T1, Glucose-dependent insulinotropic receptor (Homo sapiens, UniProt Q8TDV5).
T1 sequence (Q8TDV5 whole entry): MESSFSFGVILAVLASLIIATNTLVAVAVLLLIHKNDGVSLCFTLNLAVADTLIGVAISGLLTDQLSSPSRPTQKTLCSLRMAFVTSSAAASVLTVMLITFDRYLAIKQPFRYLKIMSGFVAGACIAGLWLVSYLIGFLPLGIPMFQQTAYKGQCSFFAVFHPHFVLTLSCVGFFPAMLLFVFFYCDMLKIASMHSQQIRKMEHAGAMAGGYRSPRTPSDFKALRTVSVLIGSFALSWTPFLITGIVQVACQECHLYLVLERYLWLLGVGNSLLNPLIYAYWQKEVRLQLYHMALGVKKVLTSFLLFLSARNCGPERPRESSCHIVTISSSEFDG
Put plainly: Agonist activity at human GPR119 expressed in HEK293 cells assessed as cAMP accumulation after 60 mins. The gist of the method: (§1)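 HEK293 cells (4x10³/well) seeded, after 24h transiently transfected with human GPR119 expression plasmid via Lipofectamine/Plus; 24h later exposed to compounds in KRBH with 0.1% BSA and 500 μM IBMX, 60 min, 37 C. Lysed 10 min at room temperature (50 mM phosphate, 1 M KF, 1.25% Triton X-100, pH 7.0); cAMP read by HTRF. EC50 taken as concentration giving 50% of OEA cAMP stimulation; %max relative to OEA maximal effect.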
For orientation: cAMP levels reflect the balance of adenylyl cyclase and phosphodiesterase activity.

Test [2] has as its target T2, Glucose-dependent insulinotropic receptor (Homo sapiens) (UniProt Q8TDV5).
T2 sequence (whole entry): T1 sequence (Q8TDV5 whole entry)
As to the kind of experiment: Agonist activity at human GPR119 expressed in HEK293 cells assessed as cAMP accumulation after 60 mins relative to OEA. The gist of the method: as §1

For test [3], the target named is T2, Glucose-dependent insulinotropic receptor (Homo sapiens). As to the kind of experiment: Agonist activity at human GPR119 expressed in HEK293 cells assessed as cAMP accumulation at 10 uM after 60 mins.
For test [4] the target is unchanged. As to the kind of experiment: Agonist activity at human GPR119 expressed in HEK293 cells assessed as cAMP accumulation at 10 uM after 60 mins relative to OEA. The method, boiled down:
as §1

Take `COc1cc2nc(N3CCC4CCC(C3)N4C(=O)OC(C)(C)C)nc(Nc3ccc(S(C)(=O)=O)cc3)c2cc1OC` (racemic): in test [1], the EC50 was greater than 10 µM. Also, the maximal effect (Emax) in test [2] was determined as 32.7%. On to `COc1cc2nc(NCC3CC4CCC(C3)N4C(=O)OC(C)(C)C)nc(Nc3ccc(S(C)(=O)=O)cc3F)c2cc1OC` (centres undefined), for which the EC50 in test [1] was determined as 1 µM. Further, the Emax in test [2] was found to be 53.7%. As to `COc1cc2nc(OCC3CCN(C(=O)OC(C)(C)C)CC3)nc(Nc3ccc(S(C)(=O)=O)cc3)c2cc1OC`, in test [3], the outcome was inactive. For the same compound, in test [4], the Emax result was “inactive”. In the case of `COc1cc2nc(Nc3ccc(S(C)(=O)=O)cc3)nc(OC3CCN(C(=O)OC(C)(C)C)CC3)c2cc1OC`, in test [1], the EC50 is greater than 10 µM. Besides, the Emax in test [2] stood at 20.6%.

With `COc1cc2nc(Nc3ccc(S(C)(=O)=O)cc3F)nc(OCC3CCN(C(=O)OC(C)(C)C)CC3)c2cc1OC`, the EC50 in test [1] was greater than 10 µM. For the same compound, the maximal effect (Emax) in test [2] was 21.3%.

Turning to `COc1cc2nc(N3CCC4CCC(C3)N4C(=O)OC(C)(C)C)nc(Nc3ccc(S(C)(=O)=O)cc3F)c2cc1OC` (racemic), the EC50 in test [1] came out at 1 µM. Besides, the maximum response (Emax) in test [2] was 56.9%. Taken in the same sequence, the figures for `COc1cc2nc(NCC3CC4CCC(C3)N4C(=O)OC(C)(C)C)nc(Nc3ccc(S(C)(=O)=O)cc3)c2cc1OC` (centres undefined) were greater than 10 µM and 19.9%.

Regarding `COc1cc2nc(Nc3ccc(S(C)(=O)=O)cc3)nc(NC3CC4CCC(C3)N4C(=O)OC(C)(C)C)c2cc1OC` (centres undefined), the half-maximal effective concentration (EC50) in test [1] was greater than 10 µM. The Emax in test [2] amounted to 17%. Turning to `COc1cc2nc(Nc3ccc(S(C)(=O)=O)cc3)nc(N3CCC4CCC(C3)N4C(=O)OC(C)(C)C)c2cc1OC` (racemic), the EC50 in test [1] is greater than 10 µM. Besides, in test [2], the Emax was determined as 37.5%. Consider `COc1cc2nc(N3CCC4CCC(C3)N4Cc3ccccc3)nc(Nc3ccc(S(C)(=O)=O)cc3)c2cc1OC` (racemic), for which the EC50 in test [1] was greater than 10 µM. In addition, the maximal effect (Emax) in test [2] came to 23.4%. On to `COc1cc2nc(OC3CCN(C(=O)OC(C)(C)C)CC3)nc(Nc3ccc(S(C)(=O)=O)cc3F)c2cc1OC`, for which the EC50 in test [1] is greater than 10 µM. The Emax in test [2] was 19.6%.

With `COc1cc2nc(OC3CCN(C(=O)OC(C)(C)C)CC3)nc(Nc3ccc(S(C)(=O)=O)cc3)c2cc1OC`, the EC50 in test [1] was greater than 10 µM. Moreover, the maximal effect (Emax) in test [2] amounted to 17.9%. `COc1cc2nc(N3CCC4CCC(C3)N4Cc3ccccc3)nc(Nc3ccc(S(C)(=O)=O)cc3F)c2cc1OC` (racemic): the EC50 in test [1] was greater than 10 µM. The Emax in test [2] worked out at 44.3%. Consider `COc1cc2nc(NC3CC4CCC(C3)N4C(=O)OC(C)(C)C)nc(Nc3ccc(S(C)(=O)=O)cc3F)c2cc1OC` (centres undefined), for which the EC50 in test [1] came out at 1 µM. Moreover, in test [2], the Emax was found to be 46.2%.

As for `CCCCCCCC/C=C\CCCCCCCC(=O)NCCO` [OLEOYLETHANOLAMIDE], in test [1], the EC50 turned out to be 2.2 µM. Regarding `COc1cc2nc(Nc3ccc(S(C)(=O)=O)cc3)nc(OCC3CCN(C(=O)OC(C)(C)C)CC3)c2cc1OC`, the EC50 in test [1] was greater than 10 µM. The Emax in test [2] was 17.4%.

For `COc1cc2nc(OCC3CCN(C(=O)OC(C)(C)C)CC3)nc(Nc3ccc(S(C)(=O)=O)cc3F)c2cc1OC`, the EC50 in test [1] is greater than 10 µM. Further, the Emax in test [2] is 33.2%. As to `COc1cc2nc(Nc3ccc(S(C)(=O)=O)cc3)nc(NCC3CC4CCC(C3)N4C(=O)OC(C)(C)C)c2cc1OC` (centres undefined), the EC50 in test [1] is greater than 10 µM. Besides, the Emax in test [2] was determined as 15.1%. Turning to `COc1cc2nc(Nc3ccc(S(C)(=O)=O)cc3)nc(N3CCC4CCC(C3)N4Cc3ccccc3)c2cc1OC` (racemic), the EC50 in test [1] was greater than 10 µM. Further, in test [2], the Emax was found to be 32.8%. `COc1cc2nc(Nc3ccc(S(C)(=O)=O)cc3F)nc(OC3CCN(C(=O)OC(C)(C)C)CC3)c2cc1OC`: the EC50 in test [1] is greater than 10 µM. In addition, in test [2], the Emax is 19.7%.
